Activity calls are given as the source filed them.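 How the source made its calls, unless noted: active means fluorescence slope higher than the sample average by over 3 SD (cut at about -0.22 in these data, passing the limit was not always enough); inactive means the rest.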

This is an account of results in PubChem BioAssay.

Test [1] can be described thus: inhibitors of TNFa-induced NFkB p65 translocation, primary screen, imaging, HUVEC, MLSMR starter and 10KST1 sets (AID 438;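 active means inhibition above 20% together with a positive visual image hit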;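 further: compound added about 3h40 before a 20 min TNFalpha stimulation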;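 on inhibition: signal is the nuclear over cytoplasmic p65 intensity ratio per well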). Particulars: HUVEC TNFa-induced p65 nuclear translocation; cell count: measured here: nuclei count (cytotoxicity indicator), at 2.08 µM; inhibition: at 2 µM, stronger effect = higher value, 0% TNFa-plus-vehicle, 100% no-TNFa wells.
The nature of test [2]: endothelial E-selectin expression blockers – imaging, HUVEC, immunofluorescence, MLSMR starter and 10KST1 sets, primary screen (AID 487;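 active means visually confirmed hit in the image check and inhibition above 20%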;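 on inhibition: signal is fraction of cell area covered by stained E-selectin grains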;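 on nuclei count: 100% = median nuclei count of all wells on the same plate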). To be noted: HUVEC TNFalpha-induced E-selectin immunofluorescence imaging, at 2 µM; inhibition: stronger effect = higher value; nuclei count: measured here: cell number, toxicity.
A short description of test [3]: Primary imaging screen for DUSP6 inhibitors that restore phospho-Erk in transfected HeLa cells, chemical complementation (AID 609;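 active means compounds giving at least 50% inhibition in the cell-based MKP-3 phosphatase rescue imaging test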;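 on inhibition: phospho-Erk level distribution per well compared with pooled transfected vehicle control wells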). Particulars: HeLa MKP-3 transfected, phospho-Erk imaging KS statistic, at 10 µM, cells stimulated with TPA for 15 min.
The target in test [4] is Dual specificity protein phosphatase 6 (Homo sapiens) (UniProt Q16828). The description is as above. Particulars: HeLa MKP-3 transfected, phospho-Erk imaging KS statistic; at 10 µM; stronger effect = higher value; cells stimulated with TPA for 15 min.
Dual specificity protein phosphatase 6 (Homo sapiens), sequence (Q16828 whole entry, looked up): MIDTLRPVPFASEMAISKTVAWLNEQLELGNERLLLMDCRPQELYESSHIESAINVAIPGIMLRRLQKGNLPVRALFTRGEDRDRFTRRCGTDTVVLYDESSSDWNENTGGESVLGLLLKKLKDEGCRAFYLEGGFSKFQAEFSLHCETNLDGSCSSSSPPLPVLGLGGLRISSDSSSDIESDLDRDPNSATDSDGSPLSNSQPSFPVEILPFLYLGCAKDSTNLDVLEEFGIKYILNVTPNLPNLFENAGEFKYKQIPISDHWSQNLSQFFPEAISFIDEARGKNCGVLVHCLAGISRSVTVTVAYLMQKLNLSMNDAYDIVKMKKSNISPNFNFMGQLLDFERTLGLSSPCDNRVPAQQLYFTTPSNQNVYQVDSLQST
Test [5] deals with Voltage-gated potassium channel subunit beta-2 (Rattus norvegicus) (UniProt P62483). Nature of the test: inhibitors of rat Kvbeta2 reductase activity – biochemical, NADPH fluorescence, primary screen (AID 622).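 Further: slope of raw intensity against log time taken from 70 to 1610 s.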 Particulars: recombinant KvBeta, 4-cyanobenzaldehyde reduction, at 10 µM, stronger effect = higher value.
Voltage-gated potassium channel subunit beta-2 (Rattus norvegicus), sequence (P62483 whole entry, looked up): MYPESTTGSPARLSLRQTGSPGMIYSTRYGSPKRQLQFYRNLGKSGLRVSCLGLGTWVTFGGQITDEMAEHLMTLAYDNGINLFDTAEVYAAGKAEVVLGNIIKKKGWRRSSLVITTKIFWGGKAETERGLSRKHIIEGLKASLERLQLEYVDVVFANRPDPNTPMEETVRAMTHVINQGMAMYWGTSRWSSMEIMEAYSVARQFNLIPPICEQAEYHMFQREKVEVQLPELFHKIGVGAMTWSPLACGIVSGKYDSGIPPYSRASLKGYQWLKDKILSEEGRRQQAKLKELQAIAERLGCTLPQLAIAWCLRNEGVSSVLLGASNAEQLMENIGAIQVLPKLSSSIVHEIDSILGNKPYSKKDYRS
The target is the same in test [6]. Nature of the test: enhancers of rat Kvbeta2 NADPH turnover – biochemical, NADPH fluorescence, primary screen (AID 623;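 active means NADPH fluorescence slope more negative than the mean of all samples by about 3 SD, 99.7% confidence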;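 further: fluorescence intensity change per second fitted from 20 to 320 s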). Particulars: Recombinant KvBeta, NADPH fluorescence decrease slope, 10 min; at 10 µM; stronger effect = lower value.
The target in test [7] is Muscarinic acetylcholine receptor M4 (Homo sapiens) (UniProt P08173). Nature of the test: M4-linked GIRK flux change, two-sided – cell-based, HEK293 M4/GIRK, thallium flux, BTC-AM, M4 allosteric agonist project, primary screen (AID 625;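 active means fluorescence slope after compound addition differing from the mean of all tested samples at 99.7% confidence, mostly higher but some lower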;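 further: thallium influx through GIRK channels coupled to M4 in HEK293 cells with BTC-AM dye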). Particulars: at 10 µM, actives lie on both sides. The method, boiled down: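 Material – HEK293 cells with M4 receptor and GIRK channels · Buffer or medium – pH 7.3 thallium assay buffer · Doses – one dose, 10 µM final · Timing – cells overnight at 37 °C, BTC-AM loading 1 h, reads 2 min total · Measured by – kinetic fluorescence with BTC-AM dye · Controls – carbachol and DMSO controls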
Muscarinic acetylcholine receptor M4 (Homo sapiens), sequence (P08173 whole entry, looked up): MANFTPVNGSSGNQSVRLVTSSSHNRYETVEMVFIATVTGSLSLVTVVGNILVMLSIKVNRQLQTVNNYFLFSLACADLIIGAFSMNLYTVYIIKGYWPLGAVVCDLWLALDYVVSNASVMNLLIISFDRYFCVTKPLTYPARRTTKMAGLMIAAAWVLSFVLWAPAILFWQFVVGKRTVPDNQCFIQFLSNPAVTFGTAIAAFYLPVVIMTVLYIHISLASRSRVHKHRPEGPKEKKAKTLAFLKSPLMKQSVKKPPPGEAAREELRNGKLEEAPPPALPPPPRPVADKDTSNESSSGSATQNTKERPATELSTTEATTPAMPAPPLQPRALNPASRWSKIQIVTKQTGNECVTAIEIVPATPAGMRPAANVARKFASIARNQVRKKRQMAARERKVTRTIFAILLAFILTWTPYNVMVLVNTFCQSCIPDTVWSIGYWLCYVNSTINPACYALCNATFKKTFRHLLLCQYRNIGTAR

Test [8] is described as follows: inhibitors of larval lipid processing in zebrafish, primary screen, whole organism, PED6 fluorescence, gall bladder and intestine (AID 686;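 active means a full or partial loss of lipid-probe fluorescence in the fish gall bladder, intestine or both, judged by eye; inactive means no fluorescence loss, or compound toxic to the fish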;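 further: larvae 5 to 7 days old with five fish per well; signal comes from phospholipase A2 cleavage of quenched PED6 carried via bile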). Particulars: Zebrafish larvae PED6 lipid processing, fluorescence scoring; screened at 20 µM (by protocol). In short, it runs like this: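 system = live zebrafish larvae aged 5-7 days, whole organism | probe or stimulus = ingested quenched lipid PED6 at 100 nM | doses = 20 µM single dose | timing = overnight exposure | detection = fluorescence microscopy with visual scoring of gall bladder and intestine | read-out = visual per-well fluorescence inhibition score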

The nature of test [9]: loss of swimming-algae plug formation – whole organism, Chlamydomonas reinhardtii, WT vs cilia-less mutant, absorbance, 96-well, primary screen (AID 463189;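 active means inhibition at or above 50% relative to wild type and mutant plate controls; inactive means inhibition below 50%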;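 further: 0% = wild type cc124 cells in DMSO and 100% = ciliumless bld1 mutant cells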). To be noted: Chlamydomonas reinhardtii gravitaxis, OD600 absorbance, 2 days; at 10 µM; stronger effect = higher value.
[10] abbreviates: measured here: cell density z-score.
Setting [11] is: measured here: nuclear c-Myc green intensity z-score.
Setting [12] is: measured here: nuclear pErk red intensity z-score, stronger effect = higher value.

As usually defined, the inhibition is the drop in the measured response relative to a control, in per cent. In the case of `CC1(C)Cc2c(c(-c3ccco3)[nH]c(=O)c2C#N)CS1`, the cell count in test [1] is 706. Also, the inhibition is -0.5% (inactive) in [1], -101% (inactive) in test [2], -11.5% (inactive) in test [4] and 3.67% (inactive) in test [9]. Also, in test [2], the nuclei count is 143%. The z-score amounted to 0.203 in [3] (setting [10]), 0.427 in test [3] (setting [11]) and 1.52 in test [3] (setting [12]). In addition, the fluorescence slope was -0.388 (inactive) in test [5] and 0.00494 (inactive) in test [7]. In addition, in [6], the NADPH fluorescence slope is -9.3e-05 (inactive). The result in test [8] was inactive.

As for `Cc1nc(=O)c(-c2ccccc2)c(C)n1-c1ccc(S(N)(=O)=O)cc1`, the cell count in test [1] stood at 568. For the same molecule, the inhibition in test [1] is -4.9% (inactive); in [2] it was -74.8% (inactive); in test [4], 7.93% (inactive); in test [9], -8.67% (inactive). The molecule also gave a nuclei count in test [2] of 154%. Also, the z-score in [3] (setting [10]) amounted to 0.3; in test [3] (setting [11]) it was 0.245; in test [3] (setting [12]), 1.29. In addition, the figures for the fluorescence slope in test [5] and in [7] were -0.406 (inactive) and 0.00537 (inactive), respectively. Besides, the NADPH fluorescence slope in [6] is -4.5e-05 (inactive). The result in test [8] was inactive.

Take `COc1cccc(OC)c1C(=O)Nc1nc2ccc(S(C)(=O)=O)cc2s1`: the cell count in test [1] stood at 388. The inhibition is -2.4% (inactive) in test [1], -8.7% (inactive) in test [2], 6.04% (inactive) in test [4] and 19.4% (inactive) in test [9]. The nuclei count in [2] was found to be 109%. Further, the z-score is 0.854 in [3] (setting [10]), 0.658 in [3] (setting [11]) and -1.02 in test [3] (setting [12]). Further, the fluorescence slope in test [5] is -0.409 (inactive); in test [7] it was 0.00408 (inactive). In addition, the NADPH fluorescence slope in [6] is -1e-05 (inactive). Also, the molecule was called inactive in test [8].

Regarding `O=C1C=C(O)CC(c2ccc(Cl)c(Cl)c2)C1` (centres undefined), in test [1], the cell count came out at 606. The inhibition is 4.8% (inactive) in test [1], -56.5% (inactive) in [2], 14.7% (inactive) in test [4] and -8.94% (inactive) in [9]. The same molecule had a nuclei count in [2] of 115%. Moreover, the figures for the z-score in [3] (setting [10]), in test [3] (setting [11]) and in test [3] (setting [12]) were 0.34, 0.0724 and 0.952, respectively. Besides, the fluorescence slope was -0.41 (inactive) in test [5] and 0.00481 (inactive) in test [7]. The NADPH fluorescence slope in test [6] was -4.9e-05 (inactive). The molecule was classed as inactive in test [8].

Take `Cc1ccc(OCC(=O)N(C)CCc2ccccn2)cc1`: in [1], the cell count is 475. The inhibition in test [1] is -5.5% (inactive); in [2], -175% (inactive); in [4], -2.29% (inactive); in test [9], 7.87% (inactive). The molecule further had a nuclei count in test [2] of 159%. Also, the z-score in test [3] (setting [10]) was -0.678; in test [3] (setting [11]) it was -1.49; in test [3] (setting [12]) it was 1.57. The fluorescence slope in test [5] was -0.433 (inactive); in [7], 0.00557 (inactive). Besides, the NADPH fluorescence slope in test [6] is -5.2e-05 (inactive). In addition, the call in [8] was inactive.

For the molecule `O=C1C(=O)N(Cc2cccnc2)C(c2ccccn2)/C1=C(/O)c1ccc(Br)cc1` (centres undefined), the cell count in test [1] was 486. The inhibition is -5.3% (inactive) in test [1], -24.5% (inactive) in [2], 4.37% (inactive) in test [4] and -1.46% (inactive) in test [9]. Further, the nuclei count in test [2] worked out at 156%. Further, the results for the z-score in [3] (setting [10]), in test [3] (setting [11]) and in test [3] (setting [12]) were 1.28, -0.786 and -0.613, respectively. Moreover, the fluorescence slope in test [5] was -0.457 (inactive); in test [7], 0.00516 (inactive). The NADPH fluorescence slope in test [6] was -4.3e-05 (inactive). The molecule was classed as inactive in test [8].

For the molecule `CCOC(=O)CSc1nc(-c2ccc3c(c2)OCO3)ccc1C#N`, the cell count in test [1] amounted to 676. Also, the inhibition in test [1] is 4.9% (inactive); in [2], 5.4% (inactive); in [4], -2.91% (inactive); in test [9], -3.42% (inactive). This molecule also yielded a nuclei count in [2] of 120%. For the same molecule, the z-score is -0.127 in [3] (setting [10]), -1.03 in test [3] (setting [11]) and 0.898 in [3] (setting [12]). Also, the fluorescence slope in test [5] is -0.199 (inactive); in [7] it was 0.00583 (inactive). For the same molecule, in test [6], the NADPH fluorescence slope was -8.6e-07 (inactive). Further, the call in test [8] was inactive.

With `CC1(C)Cc2c(sc3ncn4nc(-c5ccco5)nc4c23)CO1`, the cell count in test [1] came out at 629. For the same molecule, the inhibition in test [1] is 6.6% (inactive); in test [2] it was -31.6% (inactive); in [4], -7.67% (inactive); in test [9], 16.9% (inactive). In test [2], this molecule showed a nuclei count of 112%. The z-score in [3] (setting [10]) was -0.299; in test [3] (setting [11]) it was 0.915; in test [3] (setting [12]), -1.17. Also, the fluorescence slope is -0.432 (inactive) in [5] and 0.00512 (inactive) in [7]. The NADPH fluorescence slope in test [6] was -4.1e-05 (inactive). Also, the molecule was called inactive in [8].

Turning to `CCCC(C)n1[nH]c(=O)cc1N` (centres undefined), in test [1], the cell count came to 395. Further, the inhibition in test [1] was -2.2% (inactive); in [2] it was -101% (inactive); in [4], 30.7% (inactive); in test [9] it was 27.7% (inactive). For the same molecule, the nuclei count in test [2] was found to be 137%. The z-score in test [3] (setting [10]) is 1.2; in [3] (setting [11]) it was -1.78; in [3] (setting [12]) it was -0.211. Further, the fluorescence slope is -0.46 (inactive) in [5] and 0.00418 (inactive) in test [7]. Further, the NADPH fluorescence slope in test [6] was -0.000101 (inactive). In addition, in test [8], the result was inactive.

Take `O=C1C2ON(c3ccccc3)C(c3cccnc3)C2C(=O)N1c1ccc(Cl)c(Cl)c1` (centres undefined): in test [1], the cell count was determined as 666. The inhibition is -5.7% (inactive) in [1], -61.8% (inactive) in test [2], -5.62% (inactive) in [4] and 11.2% (inactive) in test [9]. In test [2], this molecule registered a nuclei count of 147%. Moreover, the z-score in test [3] (setting [10]) was -0.87; in [3] (setting [11]), 0.124; in test [3] (setting [12]), -0.00603. In addition, the values for the fluorescence slope in test [5] and in test [7] were -0.479 (inactive) and 0.00562 (inactive), respectively. For the same molecule, in test [6], the NADPH fluorescence slope was -2.8e-05 (inactive). Moreover, the molecule was classed as inactive in test [8].

Turning to `C=CCN1C(=O)CC(C(=O)NC)SC1=Nc1ccc(C(=O)OCC)cc1` (centres undefined), the cell count in [1] worked out at 634. Besides, the inhibition is 12.2% (inactive) in [1], -19.2% (inactive) in test [2], -2.09% (inactive) in test [4] and 6.38% (inactive) in test [9]. Besides, in test [2], the nuclei count was determined as 105%. Also, the z-score in [3] (setting [10]) is -0.632; in test [3] (setting [11]), 0.636; in [3] (setting [12]) it was -0.397. Moreover, the fluorescence slope was -0.407 (inactive) in test [5] and 0.00387 (inactive) in test [7]. In addition, the NADPH fluorescence slope in [6] was -5.9e-05 (inactive). In addition, the molecule was called inactive in test [8].

With `CC(C)NCc1c(O)c(Br)cc2oc3c(c12)CCCC3`, the cell count in test [1] was 533. For the same molecule, the inhibition in test [1] is 9.9% (inactive); in test [2], -3.5% (inactive); in test [4], -7.67% (inactive); in test [9], 53.2% (active). Further, in test [2], the nuclei count was determined as 99.8%. In addition, the values for the z-score in test [3] (setting [10]), in [3] (setting [11]) and in test [3] (setting [12]) were 0.0675, -0.158 and -0.115, respectively. Besides, the fluorescence slope in test [5] is -0.517 (inactive); in test [7], 0.00361 (inactive). In [6], the NADPH fluorescence slope is -1.1e-05 (inactive). Moreover, in [8], the molecule was called inactive.

For the molecule `O=c1oc2c(CN3CCCCC3)c(O)ccc2c2c1CCCCC2`, the cell count in [1] was 566. In addition, the inhibition in test [1] is -6.1% (inactive); in [2], 34% (inactive); in test [4], 14.4% (inactive); in [9], 3.57% (inactive). The molecule further showed a nuclei count in [2] of 168%. In addition, the z-score is 1.43 in test [3] (setting [10]), -1.18 in test [3] (setting [11]) and -0.137 in [3] (setting [12]). Further, the fluorescence slope in test [5] was -0.00573 (inactive); in [7], 0.00521 (inactive). Besides, the NADPH fluorescence slope in test [6] is 8.5e-07 (inactive). In addition, the molecule was called inactive in test [8].
